Bioassay records as filed in PubChem BioAssay.
Hits are enriched below; roughly 3.7% of the tested compounds scored in any of these assays.
hERG protect – hERG rescue from dofetilide block, primary screen, cell-based, CHO-hERG, FluxOR thallium flux, dofetilide IC70. activation (rescue from dofetilide block), less the hit threshold, % at 10 µM. dofetilide IC70 present. hit rate 0.51% among 310,000;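 active = activation above the mean of controls blocked by dofetilide plus 5 SD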;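 note: thallium influx through hERG after potassium depolarization seen as dye fluorescence rise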
Kir21 block – inhibitors of mouse Kir2.1 inward-rectifier potassium channel | Inward rectifier potassium channel 2 (Mus musculus), P35561 | hit rate 0.85% among 310,000 | HEK293-Kir2.1, FluxOR thallium flux fluorescence; hits give low values | B-score at 10 µM | AID 1672, 2009;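 active = fluorescence ratio B-score at or below minus 3 SD of library scores, with starting-brightness B-score within 2 SD, cut at about -4.2 in these data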;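 note: channel flux triggered by added potassium and thallium sulfate stimulus; B-score of peak minus minimum fluorescence over baseline after thallium stimulus; more negative B-score means stronger Kir2.1 block with less thallium influx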
KCNQ1 inh – inhibitors of human KCNQ1 channel, primary screen, cell-based, thallium flux, high-throughput; Potassium voltage-gated channel subfamily KQT member 1 (Homo sapiens), P51787; CHO-K1 KCNQ1, FluxOR thallium flux fluorescence; hits give high values; B-score at 10 µM; hit rate 1.3% among 310,000;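 active = compounds whose thallium flux B-score, printed positive for inhibition, exceeds three library SD while starting fluorescence stays within three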;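 note: channel opened by potassium depolarization with thallium stimulus after 20 min compound exposure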
KCNK9 inh – KCNK9 potassium channel inhibitors, primary screen, HEK293 cells, thallium flux; B-score at 10 µM; FluxOR thallium flux fluorescence; hits give low values; Potassium channel subfamily K member 9 (Homo sapiens), Q9NPC2; hit rate 1.2% among 310,000;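 active = ratio B-score over 3 SD below the library mean, with starting fluorescence within 5 SD of its mean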;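 note: negative B-score means less thallium flux so channel inhibition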
KCNQ1 act – potentiators or activators of KCNQ1 channel, primary screen, cell-based, thallium flux, high-throughput | Potassium voltage-gated channel subfamily KQT member 1 (Homo sapiens), P51787 | CHO-K1 KCNQ1, thallium flux FluxOR fluorescence; hits give high values | B-score at 10 µM | hit rate 0.35% among 310,000 | AID 2648, 2010;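 active = fluorescence ratio B-score, a plate-corrected score, at least three library SD, with initial intensity B-score within 5 SD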
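assay system = CHO-K1 cells stably expressing KCNQ1 | medium = assay buffer, equal DMSO in all wells | timing = 37 °C overnight plating, 90-min dark dye load, 20-min compound pretreatment | measured by = kinetic FluxOR thallium fluorescence, 10-s 1-Hz baseline, 110-s post-stimulus read | measure = fluorescence change relative to baseline, converted to B score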
KCNK3 block – human KCNK3 channel inhibitors, primary screen, CHO cells, FluxOR thallium flux, B-score; FluxOR fluorescence; hits give low values; hit rate 0.84% among 340,000; B-score at 10 µM; Potassium channel subfamily K member 3 (Homo sapiens), O14649;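 active = B-score under library mean minus 4 SD, starting fluorescence ratio at most library mean plus 5 SD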;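 note: more negative B-score means stronger inhibition of thallium flux through KCNK3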
KCNQ1 inh valid – KCNQ1 potassium channel inhibitors, confirmation, cell-based, Tl flux, duplicate. AID 588353, 2011. shares compounds with KCNQ1 inh. KCNQ1 cell line, FluxOR thallium flux fluorescence. inhibition, % at 10 µM. hit rate 93% among 1,600;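 active = primary screen active, with duplicate mean exceeding buffer control mean plus 3 SD of buffer wells, cut at about 28% in these data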
CHO Tl flux – thallium flux effects in parental CHO cells, counter-screen for KCNQ1 inhibitor project, cell-based, Tl flux | shares compounds with KCNQ1 inh | parental CHO-K1, FluxOR thallium flux fluorescence ratio; hits give low values; zero means no signal rise above baseline | fluorescence ratio (Tl flux) at 10 µM | hit rate 21% among 1,600 | AID 588366, 2011;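 active = mean of duplicate thallium-flux fluorescence ratios in parental host cells more than 5 SD below the buffer control mean, cut at about 0.38 in these data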;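 note: ratio is peak minus minimum fluorescence divided by baseline fluorescence; actives read low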
KCNQ1 ephys val – KCNQ1 channel inhibitors, confirmation, orthogonal assay, cell-based, automated electrophysiology; shares compounds with KCNQ1 inh; KCNQ1-CHO cells, automated patch clamp current; calls only at 10 µM; hit rate 20% among 490; AID 624120, 2012;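 active = KCNQ1 current drop exceeding 3 SD of negative control wells, seen in both duplicate runs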;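 note: steady state current during a 2 s step from -80 to +40 mV; negative values mean current inhibition and positive values mean potentiation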
KCNQ2 spec – KCNQ2 channel inhibition, selectivity assay for KCNQ1 inhibitor project, cell-based; shares compounds with KCNQ1 inh; KCNQ2 cells, FluxOR thallium flux fluorescence; inhibition, % at 10 µM; hit rate 71% among 1,600;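 active = mean percent inhibition of the KCNQ2 thallium signal more than 5 SD above the buffer-only control wells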;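 note: KCNQ2 expressed in CHO cells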
Target sequence (O88943 whole entry, looked up): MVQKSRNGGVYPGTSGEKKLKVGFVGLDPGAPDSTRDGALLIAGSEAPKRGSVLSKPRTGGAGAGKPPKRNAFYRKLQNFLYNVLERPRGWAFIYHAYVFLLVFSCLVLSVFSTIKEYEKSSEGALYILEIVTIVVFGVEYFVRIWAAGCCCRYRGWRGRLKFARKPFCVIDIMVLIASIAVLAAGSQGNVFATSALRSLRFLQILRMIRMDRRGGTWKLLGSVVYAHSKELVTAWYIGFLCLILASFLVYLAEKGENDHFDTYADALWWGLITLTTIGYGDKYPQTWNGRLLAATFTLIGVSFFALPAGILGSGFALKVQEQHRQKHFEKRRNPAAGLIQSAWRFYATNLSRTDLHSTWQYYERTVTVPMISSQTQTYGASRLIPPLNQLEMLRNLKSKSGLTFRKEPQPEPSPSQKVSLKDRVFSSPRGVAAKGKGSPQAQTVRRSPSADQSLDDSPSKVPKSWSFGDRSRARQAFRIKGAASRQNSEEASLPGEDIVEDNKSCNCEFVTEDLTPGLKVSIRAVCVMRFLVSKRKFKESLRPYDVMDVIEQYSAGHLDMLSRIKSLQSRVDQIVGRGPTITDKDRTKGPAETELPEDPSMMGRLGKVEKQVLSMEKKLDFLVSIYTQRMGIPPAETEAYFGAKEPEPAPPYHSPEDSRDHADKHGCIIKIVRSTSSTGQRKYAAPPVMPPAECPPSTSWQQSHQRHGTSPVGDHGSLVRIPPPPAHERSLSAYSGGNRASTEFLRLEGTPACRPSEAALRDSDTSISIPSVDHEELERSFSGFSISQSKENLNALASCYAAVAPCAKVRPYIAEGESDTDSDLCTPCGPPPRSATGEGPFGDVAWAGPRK
KCNQ1-KCNE1 inh – KCNQ1/KCNE1 channel inhibition, selectivity assay for KCNQ1 inhibitor project, CHO-K1 cells, thallium flux, FluxOR | shares compounds with KCNQ1 inh | FluxOR thallium flux fluorescence | hit rate 77% among 1,600 | AID 652147, 2013 | inhibition, % at 10 µM;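 active = mean percent inhibition of duplicate wells above the buffer-only control mean plus 3 SD of those controls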
KCNK9 inh conf – KCNK9 potassium channel inhibitors, confirmation, HEK293 cells, thallium flux, duplicate | shares compounds with KCNK9 inh | AID 492992, 2010 | inhibition, % at 10 µM | FluxOR thallium flux fluorescence | hit rate 43% among 4,900;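 active = thallium signal inhibited by more than 5 SD of the compound-free buffer control wells, on both duplicate plates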
Kir21 sel – mouse Kir2.1 channel inhibition, confirmation, selectivity assay for KCNK9 modulator project, cell-based, HEK293, thallium flux | shares compounds with KCNK9 inh | Kir2.1 cells, FluxOR thallium flux fluorescence | inhibition, % at 10 µM | hit rate 4% among 4,900 | AID 492993, 2010;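 active = thallium signal drop more than 5 SD beyond the mean of the no-compound control wells, seen in both duplicate plates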;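 note: signal is fluorescence rise after thallium addition divided by baseline fluorescence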
KCNK9 uninduced – thallium flux in non-induced HEK293 cells, confirmation, counter-screen for KCNK9 inhibitor project, cell-based, second counter screen, non-induced KCNK9-HEK293; hit rate 40% among 4,900; inhibition, % at 10 µM; shares compounds with KCNK9 inh; FluxOR thallium flux; AID 492997, 2010;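 active = thallium signal drop beyond 5 SD of the untreated control mean, on both duplicate plates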
KCNK3 confirm – retest of human KCNK3 channel inhibitors, confirmation, CHO cells, FluxOR thallium flux, triplicate; shares compounds with KCNK3 block; FluxOR fluorescence; 0% buffer, 100% carvedilol maximal block; ratio percent of control, % at 10 µM; hit rate 99% among 2,400; AID 651638, 2012;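 active = ratio percent of control, averaged over triplicates, above buffer control mean plus 5 SD, cut at about 64% in these data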;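 note: ratio is the fluorescence rise from min to max over baseline after thallium stimulus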
KCNK3 uninduced – thallium flux inhibition in non-induced cells, primary screen, counter-screen for KCNK3 inhibitor project, cell-based, non-induced KCNK3 line, FluxOR thallium, triplicate; thallium flux ratio (lower = more inhibition) at 10 µM; shares compounds with KCNK3 block; hit rate 40% among 2,400; AID 651747, 2012; non-induced KCNK3 parental cells; hits give low values;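 active = thallium flux ratio, averaged over three wells, more than 5 SD below the buffer control mean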;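 note: host cells are CHO cells without KCNK3 induction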
Numbers stand for hits; . = inactive; / = no result shown; + = active, no number.

SMILES	hERG protect	Kir21 block	KCNQ1 inh	KCNK9 inh	KCNQ1 act	KCNK3 block	KCNQ1 inh valid	CHO Tl flux	KCNQ2 spec	KCNQ1-KCNE1 inh	KCNK9 inh conf	Kir21 sel	KCNK9 uninduced	KCNK3 confirm	KCNK3 uninduced	others
COc1ccc(CCNC(C(=O)Nc2cc(C)cc(C)c2)c2ccccc2)cc1 (stereo not drawn)	.	.	12	.	.	-14	88	0.37	122%	144%	/	/	/	118	0.14
CC(C)Nc1nc(NC(C)C)nc(N(C#N)CCOc2ccc(Cl)cc2Cl)n1	.	.	14	-7.9	.	-12	134	0.31	128%	+	/	/	/	135	0.13
Cc1ccc(C(=O)Nc2ccccc2C(=O)NCc2ccco2)cc1S(=O)(=O)N1CCCCC1	.	.	.	.	.	.	/	/	/	/	.	.	.	/	/
c1ccc(N2CCN(c3nc(NCc4ccco4)c4ccccc4n3)CC2)cc1	.	.	12	.	.	-12	144	0.35	114%	192%	/	/	/	140	0.11
COc1ccc2ccccc2c1CN1CCN(Cc2ccccc2)CC1	.	.	.	.	.	.	/	/	/	/	.	.	.	/	/
COC(=O)C(Cc1c[nH]c2ccccc12)NC(=O)C(=O)c1c[nH]c2ccccc12 (stereo not drawn)	.	.	7	-12	.	.	68	.	84%	108%	.	.	.	/	/
CCOC(=O)N1CCN(c2nc(-c3ccccc3)c3cc(C)ccc3n2)CC1	.	.	.	.	.	.	/	/	/	/	/	/	/	/	/
O=[N+]([O-])c1c(Nc2ccccc2O)cc(Cl)c2nonc12	.	-7.18	21	.	.	-12.2	183.5	0.2	151.3%	+	/	/	/	154.3	0.0763
Fc1ccc(C2c3cccn3CCN2C(=S)Nc2cccc(F)c2)cc1 (stereo not drawn)	.	.	9	-7.5	.	-10	118	.	116%	182%	/	/	/	135	0.15	KCNQ1 ephys val=+
CCCCCCCCn1c(N2CCN(c3cccc(Cl)c3)CC2)nc2c1c(=O)[nH]c(=O)n2C	.	.	.	.	.	.	/	/	/	/	/	/	/	/	/
CCc1nnc(NS(=O)(=O)c2ccc(NCc3cc(Cl)ccc3O)cc2)s1	.	.	.	.	.	.	/	/	/	/	.	.	.	/	/
O=C(NCC1CCCO1)c1ccc(COc2ccccc2)o1 (stereo not drawn)	.	.	.	.	.	.	/	/	/	/	/	/	/	/	/
CC(C)COc1cccc(-c2cc(C(=O)N/N=C/c3ccncc3)c3ccccc3n2)c1	.	.	14	.	.	-10.1	182.5	0.298	125.3%	+	/	/	/	118.3	0.0963
Cc1ccc(C(C)C)cc1OCC(=O)NC1CCCCCCC1	.	.	9	.	.	-10	116	.	.	113%	/	/	/	114	.	KCNQ1 ephys val=.
CC(c1cccs1)N(Cc1ccco1)C(=O)Nc1ccc(Cl)c(Cl)c1 (stereo not drawn)	.	.	19	-14	.	-11	146	0.35	116%	+	60%	.	44%	122	0.13
Cc1ccccc1N1CCN(CCCN2C(=O)CC(=C(c3ccccc3)c3ccccc3)C2=O)CC1	.	.	.	.	.	.	/	/	/	/	.	.	.	/	/
CCCCNC(=O)c1c(CSc2ccccc2)noc1C(=O)NCc1ccccc1	.	.	.	.	.	.	/	/	/	/	.	.	.	/	/
CC(=O)Nc1ccc(Nc2cc(C(C)C)nc3c(-c4ccccc4)c(C)nn23)cc1	.	.	7	.	.	-11.9	117.5	0.377	77.0%	133.5%	/	/	/	123.0	.
COc1ccccc1C(c1nnnn1C(C)(C)C)N1CCN(Cc2ccncc2)CC1 (stereo not drawn)	.	.	.	-18.9	.	-9.22	/	/	/	/	76.5%	.	33.5%	115.7	.
CNc1nc(SCc2ccc(C)cc2)nc2c1CCCC2	.	.	10	.	.	-10.8	129.5	.	101.0%	102.0%	/	/	/	134.0	0.148	KCNQ1 ephys val=.
C[n+]1cc(C(=O)N2CCCCC2)ccc1/C=C/c1c[nH]c2ccccc12	.	.	.	.	.	.	/	/	/	/	/	/	/	/	/
Cc1cc(OCc2cc(C(=O)N(C)CCOc3ccccc3)no2)cc(C)c1Cl	.	.	.	.	.	.	/	/	/	/	.	.	.	/	/
O=C(NCCSCc1ccco1)Nc1cc(Cl)cc(Cl)c1	.	.	8	-8.24	.	-13.2	134.5	.	.	91.0%	67.5%	.	31.5%	100.3	.	KCNQ1 ephys val=.
